Converted amounts (≈) assume the structure as drawn. The source made the active and inactive calls. The calls are words filed in the database; no cut-off is given here.

Holding throughout (type): functional, cell-based
For experiment [1], the system named is Lewis lung carcinoma cell line. As to the kind of experiment: Antiproliferative activity against mouse LLC cells after 24 hrs by MTS assay. In outline: (§1)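 Cells kept at 37 °C, 5% CO2; seeded 1 × 10⁴ cells/well in D-MEM with 12% FCS, streptomycin and penicillin. After 24 h (about 80% confluent), aqueous stocks (DMSO added if needed) diluted in medium and added at various concentrations, 12 or 24 h incubation. Cells washed in PBS, resuspended in Phenol Red-free DMEM with MTS; formazan absorbance read. Survival as % of control; mean ± SD of three experiments; IC50 determined.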
(In general: Tetrazolium assays rely on reduction of a dye to a coloured formazan, in cell work by metabolically active cells.)

Experiment [2] deals with HCT-116. As to the kind of experiment: Antiproliferative activity against human HCT116 cells after 24 hrs by MTS assay. The conditions noted are these: HCT-116, 24 h. In outline:
as §1

The test system of experiment [3] is HCT-116. The experiment is described as follows: Antiproliferative activity against human HCT116 cells at 0.1 to 100 ug/ml after 24 hrs by MTS assay. In outline: as §1
For experiment [4], the system named is Lewis lung carcinoma cell line. As to the kind of experiment: Antiproliferative activity against mouse LLC cells at 0.1 to 100 ug/ml after 24 hrs by MTS assay. In outline:
as §1

Broadly, the IC50 is the concentration at which inhibition is half-maximal. Read a low IC50 as higher potency. For the molecule `COc1cccc2c1C(=O)c1c(O)c3c(c(O)c1C2=O)C[C@@](O)(C(=O)CO)C[C@@H]3O[C@H]1C[C@H](N)[C@H](O)[C@H](C)O1` [DOXORUBICIN], the concentration for half-maximal inhibition (IC50) in experiment [1] worked out at 3.7 µg/mL (≈ 6.81 µM); with HCT-116 [2], 3.3 µg/mL (≈ 6.07 µM).
Consider `CCCCCCCCCC[n+]1cc2c(c3ccccc31)Nc1ccccc1S2.[Br-]`, for which the IC50 in experiment [1] came to 17.1 µg/mL; in the experiment on HCT-116 [2] it was 19.6 µg/mL.
As for `C[n+]1cc2c(c3ccccc31)Nc1cc(N)ccc1S2.[Cl-]`, the IC50 is 4.7 µg/mL in experiment [1] and 2.2 µg/mL with HCT-116 [2].
Regarding `CCCC[n+]1cc2c(c3ccccc31)Nc1ccccc1S2.[Br-]`, the values for the IC50 (in experiment [1]; with HCT-116 [2]) were 14 µg/mL and 14.4 µg/mL, respectively.
In the case of `C[n+]1cc2c(c3ccccc31)Nc1cc(O)ccc1S2.[Cl-]`, the 50% inhibitory concentration (IC50) in experiment [1] came to 5.7 µg/mL; in the experiment with HCT-116 [2], 7.6 µg/mL.
With `C[n+]1cc2c(c3ccccc31)Nc1ccc(Br)cc1S2.[Cl-]`, the half-maximal inhibitory concentration (IC50) amounted to 6.5 µg/mL in experiment [1] and 6.9 µg/mL in the experiment with HCT-116 [2].
Regarding `C[n+]1cc2c(c3ccccc31)Nc1c(N)cccc1S2`, the outcome (with HCT-116 [3]; in experiment [4]) was inactive.
Consider `Cc1ccc2c(c1)Sc1c[n+](C)c3ccccc3c1N2.[Cl-]`, for which the 50% inhibitory concentration (IC50) in experiment [1] is 8.8 µg/mL; in the experiment on HCT-116 [2] it was 4.4 µg/mL.
For `Cc1cccc2c1Nc1c(c[n+](C)c3ccccc13)S2`, the result (with HCT-116 [3]; in experiment [4]) was inactive.
Consider `C[n+]1cc2c(c3ccccc31)Nc1ccccc1S2.[Cl-]`, for which the half-maximal inhibitory concentration (IC50) in experiment [1] was found to be 2.3 µg/mL; in the experiment on HCT-116 [2] it was 7.8 µg/mL.
Regarding `C[n+]1cc2c(c3ccccc31)Nc1c(O)cccc1S2`, the outcome (with HCT-116 [3]; in experiment [4]) was inactive.
For `C[n+]1cc2c(c3ccccc31)Nc1ccc(N)cc1S2.[Cl-]`, the IC50 in experiment [1] is 8.9 µg/mL; in the experiment with HCT-116 [2] it was 5.1 µg/mL.
With `C[n+]1cc2c(c3ccccc31)Nc1ccc(Cl)cc1S2.[Cl-]`, the IC50 is 5.4 µg/mL in experiment [1] and 7.4 µg/mL in the experiment on HCT-116 [2].
As for `C[n+]1cc2c(c3ccccc31)Nc1ccc(O)cc1S2.[Cl-]`, the IC50 in experiment [1] came to 7.2 µg/mL; in the experiment on HCT-116 [2], 6.7 µg/mL.
Consider `C[n+]1cc2c(c3ccccc31)Nc1ccc(F)cc1S2.[Cl-]`, for which the IC50 in experiment [1] stood at 6.4 µg/mL; in the experiment on HCT-116 [2], 6.7 µg/mL.
As for `C[n+]1cc2c(c3ccccc31)Nc1cccnc1S2.[Cl-]`, the figures for the IC50 (in experiment [1]; in the experiment with HCT-116 [2]) were 13.2 µg/mL and 17.2 µg/mL, respectively.

The values are drawn from ChEMBL document CHEMBL1275302, “Synthesis and in vitro antiproliferative activity of 5-alkyl-12(H)-quino[3,4-b] [1,4]benzothiazinium salts” (Eur J Med Chem, 2010).
